Values after ≈ are worked out from the molar mass of the structure shown. Active and inactive are the calls of the source. The rule behind the calls is not given here.
Experiments:
[1] = Selectivity index, ratio of IC50 for cytotoxicity against human MRC5 cells to MIC for antibacterial activity against Clostridium tetani; type: toxicity, cell-based; conditions: read-out: Selectivity Index
Enterococcus faecalis [2] = experiment: Antibacterial activity against Enterococcus faecalis LMG 16216 incubated for 20 hrs by CLSI based broth microdilution method; type: functional
Bacillus cereus [3] = experiment: Antibacterial activity against Bacillus cereus ATCC 10987 assessed as membrane potential change at 0.5 to 2X MIC incubated for 20 mins by DiSC3(5) staining based assay; type: functional, organism-based
Outline: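 B. cereus grown in LB to OD600 1, washed in glucose-HEPES pH 7.4, OD600 0.5, loaded with 2 μM DiSC3(5) for 20 min at 37 °C for baseline. […] Gramicidin S positive control; untreated cells and dye-only medium negative controls; triplicate.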

Staphylococcus aureus [4] = experiment: Antibacterial activity against Staphylococcus aureus LMG 15975 incubated for 20 hrs by CLSI based broth microdilution method; type: functional
Enterococcus faecalis [5] = experiment: Antibacterial activity against Enterococcus faecalis V583 incubated for 20 hrs by CLSI based broth microdilution method; type: functional
[6] = Antibacterial activity against Clostridium-ihumii AP5 incubated for 24 hrs by CLSI based broth microdilution method; type: functional
Clostridium beijerinckii = experiment: Antibacterial activity against Clostridium beijerinckii B504 incubated for 24 hrs by CLSI based broth microdilution method; type: functional
Bacillus cereus [7] = experiment: Inhibition of electron transport chain in Bacillus cereus ATCC 10987 by measuring reduction of resazurin upto 120 min by resazurin dye based assay; conditions: DDE = dose-dependent effect
Outline: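 B. cereus grown in LB to OD600 1, washed and resuspended in cMHB at OD600 0.2 with 100 μg/mL resazurin. Compounds added at the indicated concentrations; resorufin fluorescence (ex/em 550/590 nm) read every 5 min for 125 min. CCCP at 400, 200, 100 μM positive control; untreated cells and medium with resazurin negative controls; triplicate.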

[8] = Selectivity index, ratio of IC50 for cytotoxicity against human MRC5 cells to MIC for antibacterial activity against Staphylococcus aureus; type: toxicity, cell-based; conditions: read-out: Selectivity Index
Clostridium botulinum = experiment: Antibacterial activity against Clostridium botulinum CECT551 incubated for 24 hrs by CLSI based broth microdilution method; type: functional
Staphylococcus aureus [9] = experiment: Antibacterial activity against Staphylococcus aureus LMG 10147 incubated for 20 hrs by CLSI based broth microdilution method; type: functional
Bacillus cereus [10] = experiment: Antibacterial activity against Bacillus cereus ATCC 10987 assessed as decrease in membrane integrity at 2x MIC incubated for 18 hrs by propidium iodide staining assay; type: functional, organism-based
Outline: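 B. cereus grown 18 h in LB at 37 °C, washed in 5 mM HEPES pH 7.4 + 5 mM glucose, OD600 0.5, loaded with 10 μg/mL propidium iodide for 10 min. […] Gramicidin S positive control; triplicate.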

[11] = Cytotoxicity against human MRC5 cells assessed as cellular metabolism incubated for 72 hrs by MTT assay; type: toxicity, cell-based
Outline: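 MRC-5 cells in DMEM (1 g/L glucose) with 10% heat-inactivated FBS, 2 mM glutamine, penicillin/streptomycin, at 37 °C, 5% CO2. 5 × 10^3 cells/well seeded with increasing compound concentrations, 72 h. MTT added for 4 h, formazan dissolved in DMSO, A570 read. Sigmoidal fit for 50% growth reduction vs untreated; three independent experiments in triplicate.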

Enterococcus faecalis [12] = experiment: Antibacterial activity against Enterococcus faecalis LMG 08222 incubated for 20 hrs by CLSI based broth microdilution method; type: functional
Bacillus cereus [13] = experiment: Bactericidal activity against Bacillus cereus ATCC 10987 measured upto 24 hrs by CLSI based broth microdilution method; type: functional
Outline: (§1)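 Each well then used as a 10% inoculum into fresh cMHB and incubated at 37 °C for 24 h. No regrowth in the MIC range was scored bactericidal, regrowth bacteriostatic. Triplicate.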

[14] = Selectivity index, ratio of IC50 for cytotoxicity against human MRC5 cells to MIC for antibacterial activity against Enterococcus faecalis; type: toxicity, cell-based; conditions: read-out: Selectivity Index
Clostridioides difficile = experiment: Antibacterial activity against Clostridium difficile CECT531 incubated for 24 hrs by CLSI based broth microdilution method; type: functional
[15] = Hemolytic activity in human erythrocytes at […] incubated for 1 hrs; type: toxicity, cell-based, Erythrocyte; conditions: erythrocytes, read-out: Activity
Bacillus cereus [16] = experiment: Bactericidal activity against Bacillus cereus ATCC 10987 at 16 uM measured upto 24 hrs by CLSI based broth microdilution method; type: functional, organism-based; outline: as §1
Staphylococcus aureus [17] = experiment: Bactericidal activity against Staphylococcus aureus LMG 8224 at 16 uM measured upto 24 hrs by CLSI based broth microdilution method; type: functional, organism-based; outline: as §1
Staphylococcus aureus [18] = experiment: Bactericidal activity against Staphylococcus aureus LMG 8224 measured upto 24 hrs by CLSI based broth microdilution method; type: functional; outline: as §1
[19] = Selectivity index, ratio of IC50 for cytotoxicity against human MRC5 cells to MIC for antibacterial activity against Bacillus cereus; type: toxicity, cell-based; conditions: read-out: Selectivity Index
Bacillus cereus [20] = experiment: Antibacterial activity against Bacillus cereus ATCC 14579 incubated for 20 hrs by CLSI based broth microdilution method; type: functional
Clostridium perfringens = experiment: Antibacterial activity against Clostridium perfringens CECT376 incubated for 24 hrs by CLSI based broth microdilution method; type: functional
Escherichia coli [21] = experiment: Antimicrobial activity against Escherichia coli LMG […] incubated for 20 hrs by CLSI based broth microdilution method; type: functional
Clostridium tetani = experiment: Antibacterial activity against Clostridium tetani CECT 4629 incubated for 24 hrs by CLSI based broth microdilution method; type: functional
Escherichia coli [22] = experiment: Antimicrobial activity against Escherichia coli LMG […] in presence of outer membrane disturbing peptide L-11 incubated for 20 hrs by CLSI based broth microdilution method; type: functional
Bacillus cereus [23] = experiment: Antibacterial activity against Bacillus cereus ATCC 10987 incubated for 20 hrs by CLSI based broth microdilution method; type: functional
Enterococcus faecalis [24] = experiment: Bactericidal activity against Enterococcus faecalis V583 measured upto 24 hrs by CLSI based broth microdilution method; type: functional; outline: as §1
Staphylococcus aureus [25] = experiment: Antibacterial activity against Staphylococcus aureus LMG 8224 incubated for 20 hrs by CLSI based broth microdilution method; type: functional
Enterococcus faecalis [26] = experiment: Bactericidal activity against Enterococcus faecalis V583 at 16 uM measured upto 24 hrs by CLSI based broth microdilution method; type: functional, organism-based; outline: as §1
Staphylococcus aureus [27] = experiment: Bactericidal activity against Staphylococcus aureus LMG 8224 at […] measured upto 24 hrs by CLSI based broth microdilution method; type: functional, organism-based; conditions: dose 128.0 µM
Bacillus cereus [28] = experiment: Bactericidal activity against Bacillus cereus ATCC 10987 at 64 uM measured upto 24 hrs by CLSI based broth microdilution method; type: functional, organism-based; outline: as §1
Enterococcus faecalis [29] = experiment: Bactericidal activity against Enterococcus faecalis V583 at 32 uM measured upto 24 hrs by CLSI based broth microdilution method; type: functional, organism-based; outline: as §1

Row | Compound | MIC (Enterococcus faecalis [2]) [µM] | Activity (Bacillus cereus [3]) | MIC (Staphylococcus aureus [4]) [µM] | MIC (Enterococcus faecalis [5]) [µM] | MIC [6] [µM] | MIC (Clostridium beijerinckii) [µM] | inhibition (Bacillus cereus [7]) | MIC (Clostridium botulinum) [µM] | MIC (Staphylococcus aureus [9]) [µM] | Activity (Bacillus cereus [10]) | IC50 at 72 h [11] [µM] | MIC (Enterococcus faecalis [12]) [µM] | MIC (Clostridioides difficile) [µM] | hemolysis at 1 h, […] [15] [%] | MIC (Bacillus cereus [20]) [µM] | MIC (Clostridium perfringens) [µM] | MIC (Clostridium tetani) [µM] | MIC (Bacillus cereus [23]) [µM] | MIC (Staphylococcus aureus [25]) [µM] | also measured
1 | CC(C)(C)[Si](C)(C)Oc1ccc(/C=C/c2cc(O)cc(O)c2)cc1 | 8 (≈ 2.74 µg/mL) | Active | 8 (≈ 2.74 µg/mL) | 8 (≈ 2.74 µg/mL) | 16 (≈ 5.48 µg/mL) | 10.6 (≈ 3.63 µg/mL) | Dde | 13.3 (≈ 4.56 µg/mL) | 8 (≈ 2.74 µg/mL) | Active | 15.5 | 6.6 (≈ 2.26 µg/mL) | 21.3 (≈ 7.3 µg/mL) | 12.7 | 4 (≈ 1.37 µg/mL) | 13.3 (≈ 4.56 µg/mL) | 5.3 (≈ 1.82 µg/mL) | 8 (≈ 2.74 µg/mL) | 8 (≈ 2.74 µg/mL) | selectivity ratio [1]: 2; selectivity ratio [8]: 2; MIC (Bacillus cereus [13]): 32 µM (≈ 11 µg/mL); selectivity ratio [14]: 2; Activity (Bacillus cereus [16]): Active; Activity (Staphylococcus aureus [17]): Active; MIC (Staphylococcus aureus [18]): 32 µM (≈ 11 µg/mL); selectivity ratio [19]: 2; MIC (Escherichia coli [21]): > 128 µM; MIC (Escherichia coli [22]): 13.3 µM; MIC (Enterococcus faecalis [24]): 32 µM (≈ 11 µg/mL); Activity (Enterococcus faecalis [26]): Active
2 | CC[Si](CC)(CC)Oc1cc(O)cc(/C=C/c2ccc(O)cc2)c1 |  |  |  |  |  |  |  |  |  |  | 21.3 |  |  |  |  |  |  |  |  | 
3 | GENTAMICIN |  |  |  | > 32 |  |  |  |  |  |  |  |  | > 32 |  |  | > 32 |  | 4 | 1 | 
4 | CC(C)(C)[Si](C)(C)Oc1cc(O)cc(/C=C/c2ccc(O)cc2)c1 | 16 (≈ 5.48 µg/mL) |  | 16 (≈ 5.48 µg/mL) | 16 (≈ 5.48 µg/mL) | 32 (≈ 11 µg/mL) | 26.6 (≈ 9.11 µg/mL) |  | 16 (≈ 5.48 µg/mL) | 16 (≈ 5.48 µg/mL) |  | 2.7 | 8 (≈ 2.74 µg/mL) | 26.6 (≈ 9.11 µg/mL) | 18.4 | 16 (≈ 5.48 µg/mL) | 32 (≈ 11 µg/mL) | 6.6 (≈ 2.26 µg/mL) | 16 (≈ 5.48 µg/mL) | 16 (≈ 5.48 µg/mL) | 
5 | CC(C)[Si](Oc1ccc(/C=C/c2cc(O)cc(O)c2)cc1)(C(C)C)C(C)C |  | Active |  |  |  |  | Dde |  |  | Active |  |  |  |  |  |  |  |  |  | Activity (Staphylococcus aureus [27]): Active; Activity (Bacillus cereus [28]): Active; Activity (Enterococcus faecalis [29]): Active

Source: ChEMBL document CHEMBL5137029, “Chemically Tuning Resveratrol for the Effective Killing of Gram-Positive Pathogens” (J Nat Prod, 2022)
